From ChEMBL document CHEMBL4351005, “Human constitutive androstane receptor agonist DL5016: A novel sensitizer for cyclophosphamide-based chemotherapies” (Eur J Med Chem, 2019) come the findings set out here.

Data set [1] has as its target T1, Nuclear receptor subfamily 1 group I member 3 (Homo sapiens, UniProt Q14994).
T1 sequence (Q14994 whole entry): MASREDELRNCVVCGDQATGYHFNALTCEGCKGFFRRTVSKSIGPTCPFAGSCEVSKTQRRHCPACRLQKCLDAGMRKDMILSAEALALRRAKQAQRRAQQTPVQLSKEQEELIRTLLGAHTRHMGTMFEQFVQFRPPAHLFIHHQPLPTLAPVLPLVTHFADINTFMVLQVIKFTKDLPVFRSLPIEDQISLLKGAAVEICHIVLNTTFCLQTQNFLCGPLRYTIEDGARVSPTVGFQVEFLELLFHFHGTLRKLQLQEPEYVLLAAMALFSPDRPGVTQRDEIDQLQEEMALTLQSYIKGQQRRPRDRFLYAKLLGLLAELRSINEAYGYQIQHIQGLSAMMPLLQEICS
Description: Agonist activity at human constitutive androstane receptor expressed in HepG2 cells co-expressing CYP2B6 at 1 uM incubated for 23 hrs by One-Glo luciferase reporter gene assay. The data set is classed as cell-based. Conditions: hepg2, 23 h; call rule not given here. On the technique in general: Reporter assays use an easily measured gene product as a stand-in for the process of interest.

For data set [2], the target named is T1, Nuclear receptor subfamily 1 group I member 3. The experiment in a line: Ratio of Emax to EC50 for human constitutive androstane receptor expressed in HepG2 cells co-expressing CYP2B6.
Data set [3] concerns the target T2, Nuclear receptor subfamily 1 group I member 2 (Homo sapiens, UniProt O75469).
T2 sequence (O75469 whole entry): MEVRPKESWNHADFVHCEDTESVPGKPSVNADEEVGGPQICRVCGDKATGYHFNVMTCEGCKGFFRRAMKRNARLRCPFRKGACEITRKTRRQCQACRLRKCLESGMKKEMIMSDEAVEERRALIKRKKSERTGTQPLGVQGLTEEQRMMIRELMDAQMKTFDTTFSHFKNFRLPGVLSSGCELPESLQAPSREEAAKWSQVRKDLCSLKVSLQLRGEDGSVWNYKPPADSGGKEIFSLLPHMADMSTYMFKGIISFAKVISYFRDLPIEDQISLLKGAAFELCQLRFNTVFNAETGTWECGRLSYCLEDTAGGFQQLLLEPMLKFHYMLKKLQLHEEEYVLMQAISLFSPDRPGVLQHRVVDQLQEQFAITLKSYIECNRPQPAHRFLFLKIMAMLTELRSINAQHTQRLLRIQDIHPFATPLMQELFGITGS
Description: Agonist activity at human PXR expressed in HepG2 cells co-expressing CYP2B6 at 1 uM incubated for 23 hrs by One-Glo luciferase reporter gene assay. In kind it is cell-based. Conditions: hepg2, 23 h.

The target of data set [4] is T1, Nuclear receptor subfamily 1 group I member 3. Description: Agonist activity at human constitutive androstane receptor expressed in HepG2 cells co-expressing CYP2B6 incubated for 23 hrs by One-Glo luciferase reporter gene assay. In kind it is cell-based. The gist of the method:
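HepG2-CYP2B6-hCAR stable reporter cells, 2,500/well, attached 5 h at 37 °C/5% CO₂. Compounds in DMSO, 16 final concentrations from 6.41 pM to 92 μM (1:3 steps), with PK11195 at 0.75 μM final; final DMSO 0.46%. After 23 h, viability read by CellTiter-Fluor (ex 405/em 540 nm), then ONE-Glo luminescence (30 min, RT) in RLU.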

Data set [5] has the same target. The experiment in a line: Induction of constitutive androstane receptor in human primary hepatocytes assessed as upregulation of CYP3A4 protein expression measured after 72 hrs by Western blot analysis. In kind it is cell-based. The gist of the method:
(§1)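 Hepatocytes from donors #131 and #133, dosed 36 h after seeding at 0.1, 0.5 and 1 μM (0.1% DMSO vehicle) for 72 h. Homogenate proteins run on 4–12% SDS-PAGE and immunoblotted: anti-CYP2B6 1:200, anti-CYP3A4 1:5000, β-actin 1:50,000 loading control. HRP secondaries, ECL detection.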
In general terms: Immunoblotting shows a protein as a band on a membrane.

The target is the same in data set [6]. Description: Induction of adenoviral enhanced yellow fluorescent protein tagged constitutive androstane receptor translocation from cytoplasm to nucleus in human primary hepatocytes at 1 uM measured after 8 hrs by DAPI staining based fluorescent microscopic analysis. In kind it is cell-based. The gist of the method: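 Hepatocytes (60,000/well, collagen plates) infected overnight with Ad/EYFP-hCAR (3 μL/mL), then treated 8 h at 1 μM; controls 0.1% DMSO, phenobarbital 1 mM. Cells PFA-fixed and DAPI-stained; five images per well. Translocation % = cells with ≥50% nuclear overlap with EYFP-hCAR ÷ EYFP-positive cells; mean ± SD of five images.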

A short description of data set [7]: Lipophilicity, logP of compound. In kind it is physicochemical. Conditions: octanol/water.
Data set [8] has as its target T1, Nuclear receptor subfamily 1 group I member 3. Description: Induction of constitutive - androstane receptor in human primary hepatocytes assessed as upregulation of CYP2B6 mRNA expression measured after 24 hrs by RT-PCR analysis. The data set is classed as cell-based. The gist of the method:
(§2)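 Primary human hepatocytes (donors HL-#131 and #133), viability >90%, 0.75×10⁶ cells/well, Matrigel overlay 0.25 mg/mL. Dosed 36 h post-seeding at 0.1, 0.5 and 1 μM (vehicle 0.1% DMSO; rifampin 10 μM reference) for 24 h. RT-PCR fold over control = 2^ΔΔCt versus GAPDH; mean ± SD, three independent experiments.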

Data set [9] has the same target. Description: Induction of constitutive - androstane receptor in human primary hepatocytes assessed as upregulation of CYP2B6 protein expression measured after 72 hrs by Western blot analysis. The data set is classed as cell-based. The gist of the method:
as §1

Data set [10] has the same target. Description: Induction of constitutive androstane receptor in human primary hepatocytes assessed as upregulation of CYP3A4 mRNA expression measured after 24 hrs by RT-PCR analysis. The data set is classed as cell-based. The gist of the method:
as §2

The target is the same in data set [11]. Description: Induction of constitutive - androstane receptor in human primary hepatocytes assessed as upregulation of CYP3A4 mRNA expression at 0.5 to 5 uM after 24 hrs by RT-PCR analysis. In kind it is cell-based.
Data set [12] shares this target. Description: Induction of constitutive - androstane receptor in human primary hepatocytes assessed as upregulation of CYP2B6 mRNA expression at 0.5 to 5 uM after 24 hrs by RT-PCR analysis. The data set is classed as cell-based.

As usually defined, the EC50 is the concentration at which the effect is half-maximal. Lower therefore signals an effect from little substance. `Clc1ccc(-c2nc3sccn3c2CNCCc2ccc(Cl)c(Cl)c2)cc1`: the outcome in data set [1] and in data set [3] was Active. Besides, the Ratio in data set [2] was 7 µM⁻¹. In [4], this compound displayed an EC50 of 400 nM.
In the case of `FC(F)(F)c1ccc(-c2nc3sccn3c2CNCCc2ccc(Cl)c(Cl)c2)cc1`, the Ratio in data set [2] came to 1.7 µM⁻¹. In addition, a half-maximal response in [4] (EC50) required 2100 nM.
As to `Clc1ccc(-c2nc3sccn3c2CNC2Cc3ccccc3C2)cc1`, the result in data set [1] and in data set [3] was Active. Also, the Ratio in data set [2] was determined as 7.4 µM⁻¹. Moreover, in [4], a half-maximal response (EC50) required 460 nM.
For `Clc1ccc(-c2nc3sccn3c2CNCCc2ccccc2)cc1`, the outcome in data set [1] and in data set [3] was Active. Further, in data set [2], the Ratio came to 3.9 µM⁻¹. This compound also showed an EC50 in data set [4] of 740 nM.
Regarding `c1ccc2c(c1)CC(NCc1c(-c3ccc4ccccc4c3)nc3sccn13)C2`, the outcome in data set [1] and in data set [3] was Active. Further, in [2], the Ratio amounted to 2.4 µM⁻¹. Moreover, in data set [4], the EC50 was 1600 nM.
As to `c1ccc(CCNCc2c(-c3ccc4ccccc4c3)nc3sccn23)cc1`, the outcome in data set [1] was Active. The Ratio in data set [2] came to 1.9 µM⁻¹. Besides, the response in data set [4] was half-maximal at 1900 nM (EC50).
Turning to `Clc1ccc(CCNCc2c(-c3ccc(Cl)cc3)nc3sccn23)cc1`, the outcome in data set [1] and in data set [3] was Active. Besides, the Ratio in data set [2] was 4.3 µM⁻¹. In addition, the 50% effective concentration (EC50) in [4] stood at 650 nM.
Consider `CN(CCc1ccc(Cl)c(Cl)c1)Cc1c(-c2ccc(Cl)cc2)nc2sccn12`, for which the Ratio in [2] worked out at 2.1 µM⁻¹. A half-maximal effect in data set [4] (EC50) was put at 1100 nM.
In the same order, the values of `COc1ccc(-c2nc3sccn3c2CNCCc2ccc(Cl)c(Cl)c2)cc1` are 4.3 µM⁻¹ and 670 nM.
On to `Cc1ccc(-c2nc3sccn3c2CNCCc2ccc(Cl)c(Cl)c2)cc1`, for which the Ratio in data set [2] was found to be 6.1 µM⁻¹. Moreover, the EC50 in [4] was 440 nM.
Regarding `Fc1ccc(-c2nc3sccn3c2CNCCc2ccc(Cl)c(Cl)c2)cc1`, the outcome in data set [1] was Active. Moreover, the Ratio in data set [2] was 18 µM⁻¹. Also, in data set [4], a half-maximal effect (EC50) was put at 150 nM.
As for `Clc1cccc(-c2nc3sccn3c2CNCCc2ccc(Cl)c(Cl)c2)c1`, the Ratio in data set [2] is 3.4 µM⁻¹. Also, the 50% effective concentration (EC50) in [4] was 930 nM.
In the case of `N#Cc1ccc(-c2nc3sccn3c2CNCCc2ccc(Cl)c(Cl)c2)cc1`, in data set [2], the Ratio was 1.9 µM⁻¹. Further, in [4], the concentration for a half-maximal effect (EC50) amounted to 1500 nM.
As to `Fc1ccc(CCNCc2c(-c3ccc(Cl)cc3)nc3sccn23)cc1`, the Ratio in [2] was 1.4 µM⁻¹. This compound also displayed an EC50 in data set [4] of 2100 nM.
The term logP denotes a log measure of how a compound divides between an organic and an aqueous phase. Take `Clc1ccc(-c2nc3sccn3c2/C=N/OCc2ccc(Cl)c(Cl)c2)cc1`: the Activity entry in data set [5] is given as “Active”; in data set [6] it was “Active”; in data set [1], “Active”; in [3] it was “Active”; in data set [8], “Dose-dependent effect”; in data set [9], “Dose-dependent effect”. Also, in [10], the outcome was Active. The same compound had a log partition coefficient (logP) in data set [7] of 7.26.
With `Clc1ccc(CCNCc2c(-c3ccccc3)nc3sccn23)cc1Cl`, the result in [1] was Active. Also, in data set [2], the Ratio is 12 µM⁻¹. Besides, the 50% effective concentration (EC50) in data set [4] was 240 nM.
On to `O=C(NCCc1ccc(Cl)c(Cl)c1)c1c(-c2ccc(Cl)cc2)nc2sccn12`, for which the Ratio in data set [2] is 2.4 µM⁻¹. For the same compound, the EC50 in [4] was determined as 1100 nM.
As for `Clc1ccc(-c2nc3sccn3c2COCCc2ccc(Cl)c(Cl)c2)cc1`, the outcome in [1] and in data set [3] was Active. For the same compound, the Ratio in data set [2] worked out at 13 µM⁻¹. This compound showed a 50% effective concentration (EC50) in [4] of 190 nM.
On to `Clc1ccc(-c2nc3sccn3c2/C=N/CCc2ccc(Cl)c(Cl)c2)cc1`, for which the Activity result in [11] and in [12] was “Not Active” in each case. The Ratio in [2] came to 0.13 µM⁻¹. Also, in [4], the response was half-maximal at 54000 nM (EC50).
With `Oc1ccc(CCNCc2c(-c3ccc(Cl)cc3)nc3sccn23)cc1`, the Ratio in data set [2] turned out to be 0.36 µM⁻¹. Besides, the response in data set [4] was half-maximal at 10000 nM (EC50).
In the same order, the values of `Clc1ccc(-c2nc3ncccn3c2CNCCc2ccc(Cl)c(Cl)c2)cc1` are 3 µM⁻¹ and 920 nM.
Regarding `Clc1ccc(CCNCc2c(-c3ccc4ccccc4c3)nc3sccn23)cc1Cl`, the outcome in [1] and in [3] was Active. In addition, the Ratio in data set [2] stood at 2.4 µM⁻¹. Also, a half-maximal response in [4] (EC50) required 1500 nM.
`CC(C)(C)c1ccc(-c2nc3sccn3c2CNCCc2ccc(Cl)c(Cl)c2)cc1`: the Ratio in [2] was 0.74 µM⁻¹. In data set [4], the half-maximal effective concentration (EC50) is 10000 nM.
In the case of `Clc1ccc(-c2nc3sccn3c2CNCCc2c[nH]c3ccccc23)cc1`, the Ratio in data set [2] amounted to 1.4 µM⁻¹. Moreover, in [4], a half-maximal response (EC50) required 2700 nM.
As for `Clc1ccc(-c2nc3sccn3c2CNCCc2ccc(Br)cc2)cc1`, in [2], the Ratio is 1.1 µM⁻¹. It took 3200 nM to reach a half-maximal effect in data set [4] (EC50).
As for `Clc1ccc(-c2nc3sccn3c2CNCCc2cccc(Cl)c2)cc1`, the Ratio in [2] worked out at 1.1 µM⁻¹. Further, the half-maximal effective concentration (EC50) in data set [4] turned out to be 2800 nM.
As to `CCc1nc2sccn2c1CNCCc1ccc(Cl)c(Cl)c1`, in data set [2], the Ratio worked out at 0.37. Besides, in [4], the midpoint of the response, the EC50, lay at 8700 nM.
As for `Clc1ccc(-c2nc3sccn3c2CNc2ccc3ccccc3c2)cc1`, the Ratio in data set [2] stood at 0.22 µM⁻¹. Also, the EC50 in data set [4] is 63000 nM.
As to `Clc1ccc(-c2nc3sccn3c2CNCc2ccccc2)cc1`, in data set [2], the Ratio was 0.42 µM⁻¹. In [4], this compound yielded a half-maximal effective concentration (EC50) of 9200 nM.
With `Cc1cn2c(CNCCc3ccc(Cl)c(Cl)c3)c(-c3ccc(Cl)cc3)nc2s1`, the Ratio in [2] was found to be 1.4 µM⁻¹. The compound also returned an EC50 in [4] of 2200 nM.
In the same order, the values of `Clc1ccc(CCNCc2c(-c3ccc(Br)cc3)nc3sccn23)cc1Cl` are 4.6 µM⁻¹ and 560 nM.
In the same order, the values of `Clc1ccc(-c2nc3occn3c2CNCCc2ccc(Cl)c(Cl)c2)cc1` are 2.3 µM⁻¹ and 1300 nM.
